Results on 29 compounds are retold here after ChEMBL document CHEMBL4828710, “Lead optimization to improve the antiviral potency of 2-aminobenzamide derivatives targeting HIV-1 Vif-A3G axis” (Eur J Med Chem, 2021).

Data set [1] has as its system H9. Description: Cytotoxicity against human H9 cells assessed as cell viability incubated for 7 days by MTT colorimetric assay. Conditions: H9, 168 h, time 7 day. In kind it is functional. Summed up:
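H9 cells (2 × 10⁵/well) were incubated with varying compound concentrations in RPMI-1640 with 10% FBS at 37 °C in 5% CO₂ for seven days. Viability was read by MTT colorimetric assay, and CC50 was calculated.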

Data set [2] concerns Human immunodeficiency virus 1. Description: Antiviral activity against HIV13B infected in human H9 cells assessed as p24 level incubated for 7 days by ELISA. The data set is classed as functional, organism-based. Conditions: Human immunodeficiency virus 1, 3B, H9, 168 h. Put shortly: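 H9 cells were infected with HIV-1 IIIB at MOI 0.03 for 2 h, washed three times and resuspended in RPMI-1640. Infected cells (4 × 10⁴/well) were cultured with serially diluted compound at 37 °C in 5% CO₂ for 7 days. Supernatant p24 was measured by in-house ELISA, and EC50 was calculated.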
(In general: In an ELISA, binding on a coated surface is turned into a signal by an enzyme label.)

Data set [3] in a line: Therapeutic index, ratio of CC50 for cytotoxicity against human H9 cells to EC50 for antiviral activity against HIV13B. The data set is classed as toxicity, cell-based. To be noted: read-out: TI. Put shortly: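 TI = CC50/EC50. For EC50, H9 cells were infected with HIV-1 IIIB at MOI 0.03 for 2 h, washed three times, plated at 4 × 10⁴ cells/well with serial compound dilutions, and kept 7 days at 37 °C, 5% CO₂; supernatant p24 was read by in-house ELISA. For CC50, uninfected H9 cells at 2 × 10⁵/well in RPMI-1640 with 10% FBS were kept 7 days, then read by MTT.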

Data set [4] has as its target Virion infectivity factor (Human immunodeficiency virus type 1 group M subtype B (isolate NY5)(HIV-1)) (UniProt P12504). Description: Reversal of HIV1 Vif mediated A3G degradation in HIV1 infected human H9 cells for 48 hrs by western blotting analysis. In kind it is cell-based. To be noted: Human immunodeficiency virus 1. Summed up: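 Cells expressing A3G-HA and Vif were treated with compound at 50, 10 and 2 (three concentrations) at 37 °C for 48 h. They were then washed in ice-cold PBS and lysed in RIPA. A3G-HA and Vif were detected by SDS-PAGE, PVDF transfer, primary antibodies overnight at 4 °C, and HRP secondary for 2 h at room temperature, with chemiluminescence on X-ray film.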
In general terms: In western blotting, separated proteins are transferred to a membrane and probed.

In data set [5] the test system is Human immunodeficiency virus 1. Nature of the data set: Antiviral activity against NNRTI resistant HIV1 A17 infected in human TZM-bl cells assessed as inhibition of replication for 48 hrs by microplate reader method. The data set is classed as functional, organism-based. Conditions: Human immunodeficiency virus 1, A17, TZM-bl.
The subject of data set [6] is H9. Nature of the data set: Reduction in HIV1 Vif expression in HIV1 infected human H9 cells assessed as for 48 hrs by western blotting analysis. In kind it is functional, cell-based. To be noted: Human immunodeficiency virus 1, dose 2-50 µM. Summed up:
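Cells were exposed to the compound at […] at 37 °C for 48 h, then washed with ice-cold PBS and lysed in RIPA buffer. A3G-HA and Vif were resolved by SDS-PAGE and transferred to PVDF. Blots were probed overnight at 4 °C with primary antibodies, then 2 h at room temperature with HRP secondary antibodies. Bands were visualized by chemiluminescence on X-ray film.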

Data set [7] concerns Human immunodeficiency virus 1. Nature of the data set: Antiviral activity against IN resistant HIV1 pYU2G14OS/Q148H infected in human TZM-bl cells assessed as inhibition of replication for 48 hrs by microplate reader method. Conditions: Human immunodeficiency virus 1, pYU2G14OS/Q148H. The data set is classed as functional, organism-based.
Data set [8] concerns Human immunodeficiency virus 1. Description: Antiviral activity against PI resistant HIV-1 L70R/M461/L63P/V82T/184V infected in human TZM-bl cells assessed as inhibition of replication for 48 hrs by microplate reader method. To be noted: Human immunodeficiency virus 1, L70R/M461/L63P/V82T/184V. The data set is classed as functional, organism-based.
For data set [9], the system named is Human immunodeficiency virus. Description: Antiviral activity against FI resistant HIV PNL4-3-3gp41(364)V38A N42T infected in human TZM-bl cells assessed as inhibition of replication for 48 hrs by microplate reader method. The data set is classed as functional, organism-based.
The subject of data set [10] is Human immunodeficiency virus 1. Nature of the data set: Antiviral activity against NRTI resistant HIV1-4755-5 infected in human TZM-bl cells assessed as inhibition of replication for 48 hrs by microplate reader method. In kind it is functional, organism-based. Conditions: Human immunodeficiency virus 1, 4755-5, TZM-bl.

Active and inactive are the calls of the source. The rule behind the calls is not given here.

Virion infectivity factor (Human immunodeficiency virus type 1 group M subtype B (isolate NY5)(HIV-1)), sequence (P12504 whole entry): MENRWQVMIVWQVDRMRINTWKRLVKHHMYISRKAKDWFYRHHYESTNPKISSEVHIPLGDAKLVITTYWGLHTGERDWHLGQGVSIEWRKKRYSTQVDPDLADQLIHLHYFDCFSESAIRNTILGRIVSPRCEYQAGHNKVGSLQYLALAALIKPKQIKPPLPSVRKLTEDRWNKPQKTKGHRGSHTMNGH

Take `COc1ccc(C(=O)O)cc1NC(=O)c1c(N)cccc1Sc1ccc([N+](=O)[O-])cc1`: the CC50 in the data set on H9 [1] is more than 100 µM. In addition, the EC50 in data set [2] came out at 0.42 µM. Besides, in data set [3], the selectivity ratio was more than 238.
`COc1ccc(NC(=O)c2c(N)cccc2S(=O)(=O)c2ccc([N+](=O)[O-])cc2)cc1`: in data set [2], the EC50 is more than 100 µM.
Take `COc1ccc(Cl)cc1NC(=O)c1c(N)ncnc1Sc1ccc([N+](=O)[O-])cc1`: the CC50 with H9 [1] amounted to 2.22 µM. For the same compound, the EC50 in data set [2] worked out at 20 µM. Further, in data set [3], the selectivity ratio came out at 0.11.
Take `Nc1cccc(S(=O)(=O)c2ccc([N+](=O)[O-])cc2)c1C(=O)Nc1ccc(O)cc1`: the CC50 in the data set with H9 [1] was 32.5 µM. Moreover, in [2], the EC50 is 4.59 µM.
As to `COc1ccc(C(=O)O)cc1NC(=O)c1c(N)cccc1S(=O)(=O)c1ccc([N+](=O)[O-])cc1`, in data set [2], the EC50 is more than 100 µM.
Turning to `COc1ccc(F)cc1NC(=O)c1c(N)cccc1Sc1ccc([N+](=O)[O-])cc1`, the CC50 in the data set on H9 [1] is more than 100 µM. Besides, the EC50 in [2] amounted to 2.12 µM. Besides, the selectivity ratio in [3] is more than 47.2.
With `COc1ccc(NC(=O)c2c(N)cccc2S(=O)(=O)c2ccc([N+](=O)[O-])cc2)cc1OC`, the CC50 with H9 [1] is more than 100 µM. Besides, the EC50 in data set [2] stood at 15.5 µM. Also, in data set [3], the selectivity ratio was more than 6.45.
Consider `COc1cc(NC(=O)c2c(N)cccc2S(=O)(=O)c2ccc([N+](=O)[O-])cc2)cc(OC)c1`, for which the EC50 in data set [2] is more than 100 µM.
Regarding `COc1ccc(O)cc1NC(=O)c1c(N)cccc1S(=O)(=O)c1ccc([N+](=O)[O-])cc1`, in data set [4], the Activity result was “Dose-Dependent Effect”. Further, the EC50 is 46.4 µM in data set [5]; 3.74 µM in data set [7]; 4.39 µM in [8]; 0.07 µM in [2]; 3.02 µM in data set [9]; 8.4 µM in data set [10]. The outcome in the data set on H9 [6] was Active. For the same compound, the CC50 with H9 [1] was found to be 259 µM. In addition, the selectivity ratio in data set [3] turned out to be 3700.
Turning to `Nc1cccc(S(=O)(=O)c2ccc([N+](=O)[O-])cc2)c1C(=O)Nc1cccc(O)c1`, in data set [2], the EC50 was more than 100 µM.
Regarding `COc1cc(O)ccc1NC(=O)c1c(N)cccc1S(=O)(=O)c1ccc([N+](=O)[O-])cc1`, the CC50 in the data set on H9 [1] amounted to 54.7 µM. In addition, the EC50 in data set [2] amounted to 5.77 µM. In [3], the selectivity ratio stood at 9.48.
On to `COc1ccc(OCCCO)cc1NC(=O)c1c(N)cccc1Sc1ccc([N+](=O)[O-])cc1`, for which the EC50 in data set [2] was more than 100 µM.
`COc1ccc(O)cc1NC(=O)c1c(N)cccc1Sc1ccc([N+](=O)[O-])cc1`: the CC50 in the data set on H9 [1] was more than 100 µM. The concentration for a half-maximal effect (EC50) in [2] turned out to be 0.47 µM. In addition, the selectivity ratio in data set [3] is more than 213.
On the same counts, the results for `COc1ccc(O)cc1NC(=O)c1c(N)ncnc1Sc1ccc([N+](=O)[O-])cc1` are 35.8 µM, 40.6 µM and 0.88.
Consider `COc1ccc(OCCN2CCOCC2)cc1NC(=O)c1c(N)cccc1Sc1ccc([N+](=O)[O-])cc1`, for which, in [2], the EC50 is more than 100 µM.
`Nc1cccc(S(=O)(=O)c2ccc([N+](=O)[O-])cc2)c1C(=O)Nc1ccc(Cl)cc1F`: in the data set with H9 [1], the CC50 was more than 100 µM. In addition, the EC50 in data set [2] turned out to be 10.3 µM. For the same compound, in data set [3], the selectivity ratio was more than 9.71.
As for `COc1ccc(F)cc1NC(=O)c1c(N)ncnc1Sc1ccc([N+](=O)[O-])cc1`, the CC50 in the data set with H9 [1] is 26.6 µM. For the same compound, the EC50 in [2] amounted to 41.1 µM. In data set [3], the selectivity ratio was found to be 0.65.
Turning to `Cc1cc(Br)ccc1NC(=O)c1c(N)cccc1S(=O)(=O)c1ccc([N+](=O)[O-])cc1`, the EC50 in data set [2] was more than 100 µM.
For the compound `COc1ccccc1NC(=O)c1c(N)cccc1S(=O)(=O)c1ccc([N+](=O)[O-])cc1`, the CC50 in the data set on H9 [1] was more than 468 µM. In addition, in data set [2], the EC50 is 0.34 µM. The selectivity ratio in data set [3] is more than 1380.
On the same counts, the results for `COc1ccccc1NC(=O)c1c(N)ncnc1Sc1ccc([N+](=O)[O-])cc1` are 32.9 µM, 9.73 µM and 3.38.
Take `COc1cccc(NC(=O)c2c(N)cccc2S(=O)(=O)c2ccc([N+](=O)[O-])cc2)c1`: in data set [2], the EC50 is more than 100 µM.
Turning to `Cc1cc(C)cc(NC(=O)c2c(N)cccc2S(=O)(=O)c2ccc([N+](=O)[O-])cc2)c1`, the CC50 with H9 [1] is more than 100 µM. Moreover, the EC50 in data set [2] amounted to 26.4 µM. Moreover, in [3], the selectivity ratio was more than 3.79.
As to `COc1ccc(OC)c(NC(=O)c2c(N)cccc2Sc2ccc([N+](=O)[O-])cc2)c1`, in the data set on H9 [1], the CC50 was more than 200 µM. Also, in data set [2], the EC50 is 4.05 µM. In addition, in data set [3], the selectivity ratio was more than 49.4.
As to `COc1ccc(F)cc1NC(=O)c1c(N)cccc1S(=O)(=O)c1ccc([N+](=O)[O-])cc1`, the CC50 with H9 [1] was determined as 89.6 µM. Besides, the EC50 in [2] came out at 1.93 µM. Besides, the selectivity ratio in data set [3] worked out at 46.4.
On the same counts, the results for `COc1ccc(OC)c(NC(=O)c2c(N)cccc2S(=O)(=O)c2ccc([N+](=O)[O-])cc2)c1` are more than 200 µM, 3.97 µM and more than 50.4.
For `COc1ccc(NC(=O)c2c(N)cccc2S(=O)(=O)c2ccc([N+](=O)[O-])cc2)cc1O`, the EC50 in [2] was more than 100 µM.
For the compound `COc1ccc(OCCO)cc1NC(=O)c1c(N)cccc1Sc1ccc([N+](=O)[O-])cc1`, the EC50 in [2] was more than 100 µM.
In the case of `COc1ccc(NC(=O)c2c(N)cccc2S(=O)(=O)c2ccc([N+](=O)[O-])cc2)c(OC)c1`, the CC50 with H9 [1] was more than 100 µM. For the same compound, the half-maximal effective concentration (EC50) in [2] is 3.58 µM. The selectivity ratio in data set [3] was more than 27.9.
In the case of `Nc1ccn([C@@H]2CS[C@H](CO)O2)c(=O)n1` [LAMIVUDINE], the 50% cytotoxic concentration (CC50) in the data set on H9 [1] is more than 200 µM. Further, the EC50 in data set [2] worked out at 0.21 µM. Moreover, the selectivity ratio in [3] is more than 976.

The CC50 is the concentration giving 50% cytotoxicity. Usually EC50 stands for the concentration at which the effect is half-maximal.
